Results of several laboratories.
Lines come from different studies, so protocols differ.
CDK3 with cyclin E1: Cyclin-dependent kinase 3, with cyclin E1 (CDK3, Homo sapiens, UniProt Q00526)
CDK3 with cyclin E: Cyclin-dependent kinase 3, with cyclin E (CDK3, Homo sapiens, UniProt Q00526)
CDK3: Cyclin-dependent kinase 3 (CDK3, Homo sapiens, UniProt Q00526)

SMILES	target	test	setting	endpoint	result
O=C(CSc1nc2nccnc2c(=O)n1CCc1ccccc1)Nc1nccs1	CDK3 with cyclin E1	enzyme activity, inhibitor	10 µM	inhibition	-19%
O=C1Nc2ccc(Cl)cc2C1=Cc1cc(Cl)c(O)c(Cl)c1	CDK3 with cyclin E	cell-free assay	0.5 µM	remaining signal	85.4%
O=C(Nc1cnn(-c2csc(C(=O)NC3COC3)c2)c1)Nc1c(F)cccc1Cl	CDK3 with cyclin E	enzyme activity, inhibitor	5 µM	remaining activity	92.2%
Cc1cc(-n2nc(Cc3cc(F)cc(C(F)(F)F)c3)nc2C)ccc1C(N)=O	CDK3	cell-free assay, competition with immobilised ligand	1 µM	remaining binding	100%
CC(C)(C)c1nc(-c2cccc(NS(=O)(=O)c3c(F)cccc3F)c2F)c(-c2ccnc(N)n2)s1	CDK3 with cyclin E1	enzyme activity, inhibitor, radiometric	1 µM	remaining activity	103%
Cc1ccc(-n2nc(C(C)(C)C)cc2NC(=O)Nc2ccc(OCCN3CCOCC3)c3ccccc23)cc1	CDK3 with cyclin E	enzyme activity, inhibitor	10 µM	inhibition	-10%
Cc1ccc(NC(=O)c2ccc(C)c(C(F)(F)F)c2)cc1C#Cc1nn(C2CCC(O)CC2)c2ncnc(N)c12 (stereo not drawn)	CDK3 with cyclin E	cell-free assay	10 µM	remaining signal	93%
COc1cccc(CNC(=O)c2nc3scc(COCc4ccc(C(=O)O)cc4)c3c(=O)[nH]2)c1	CDK3	cell-free assay, competition with immobilised ligand	1 µM	remaining binding	100%
O=C1NC(=O)c2cc(Nc3ccc(F)cc3)c(Nc3ccc(F)cc3)cc21	CDK3 with cyclin E	cell-free assay	0.5 µM	remaining signal	98.9%
Cc1cnc(NC2CCOCC2)nc1-n1cnc(C(=O)NC(CN)c2cc(F)cc(Cl)c2)c1 (stereo not drawn)	CDK3 with cyclin E	enzyme activity, inhibitor, radiometric	1 µM	remaining activity	5%
CN(C)c1ncnc(-c2ccc3nc(Nc4cc(CN5CCN(C(=O)CC(F)(F)F)CC5)ccn4)[nH]c3c2)c1Cl	CDK3	cell-free assay, competition with immobilised ligand	1 µM	remaining binding	86%
CC(C)(C)c1nc2c(s1)c1nc(N)ncc1c1ccc(NS(=O)(=O)c3c(F)cccc3F)c(F)c12	Cyclin-dependent kinase 3, with cyclin C (CDK3, Homo sapiens, UniProt Q00526)	enzyme activity, inhibitor, radiometric	1 µM	remaining activity	97%
CNC(=O)c1cc(Oc2ccc(NC(=O)Nc3ccc(Cl)c(C(F)(F)F)c3)cc2)ccn1	CDK3 with cyclin E	enzyme activity, inhibitor	10 µM	inhibition	0%
O=C(Nc1cnn(-c2csc(C(=O)NC3COC3)c2)c1)Nc1ccccc1Cl	CDK3 with cyclin E	enzyme activity, inhibitor	5 µM	remaining activity	107%
Cc1cc(NC(=O)c2cccc(S(F)(F)(F)(F)F)c2)cc(-n2ccn3nc(-c4cccnc4)cc23)c1	CDK3	cell-free assay, competition with immobilised ligand	1 µM	remaining binding	100%
Cc1ccc(Nc2nccc(N(C)c3ccc4c(C)n(C)nc4c3)n2)cc1S(N)(=O)=O	CDK3 with cyclin E	enzyme activity, inhibitor	10 µM	inhibition	8%
CC(C)c1ccc(NC(=O)c2cccs2)c(-c2nc3ccccc3[nH]c2=O)c1	CDK3 with cyclin E	enzyme activity, inhibitor	1 µM	activity vs control	109%
CC(C)(O)[C@H]1CC[C@H](Nc2ccc3ncc(-c4cccc(C(F)(F)F)c4)n3n2)CC1	CDK3 with cyclin E	enzyme activity, inhibitor	1 µM	remaining activity	105%
CS(=O)(=O)NCC[C@H](NC(=O)c1cncc2c1cnn2-c1ccc(F)cc1)c1ccnc(S(C)(=O)=O)c1	CDK3	cell-free assay, competition with immobilised ligand	1 µM	remaining binding	100%
COc1cc(Cl)c(C(=O)N[C@@H](CN[C@H]2CC[C@@H](N)CC2)Cc2ccc(C#N)cc2)cc1-c1ccc(CN[C@H](C)c2ccc(C)cc2)o1	CDK3 with cyclin E	enzyme activity, inhibitor	1 µM	remaining activity	99%
NS(=O)(=O)c1cc(NC(=O)Cc2ccccc2)ccc1Oc1cccc(Cl)c1	CDK3	cell-free assay, competition with immobilised ligand	1 µM	remaining binding	92%
Cc1sc(C(=O)NC2COC2)cc1-n1cc(NC(=O)Nc2c(F)cccc2Cl)cn1	Cyclin-dependent kinase 3, with cyclin E2 (CDK3, Homo sapiens, UniProt Q00526)	enzyme activity, inhibitor	10 µM	remaining activity	103%
O=C(NCc1ncc(C(F)(F)F)cc1Cl)c1ccc2c(c1)C1(CCS(=O)(=O)CC1)[C@@H](C1CC1)N2S(=O)(=O)c1ccc(F)cc1	CDK3	cell-free assay, competition with immobilised ligand	1 µM	remaining binding	41%
CCN(CC)CCNC(=O)c1c(C)[nH]c(/C=C2\C(=O)Nc3ccc(F)cc32)c1C	CDK3 with cyclin E	enzyme activity, inhibitor	0.3 µM	inhibition	1%
